Experimental data reported in ChEMBL document CHEMBL1126119, “3',3'-Difluoro-3'-deoxythymidine: comparison of anti-HIV activity to 3'-fluoro-3'-deoxythymidine” (J Med Chem, 1992).

Legend:
[1] = tested on: MT4; test: Concentration required to reduce the number of viable cells in the untreated MT-4 cell culture; type: functional; details: Homo sapiens, read-out: CD50 (the source's name)
Procedure, shortened: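 Uninfected, untreated MT4 cell cultures were used. CD50 is the cytotoxic dose that reduces the number of viable cells by 50%.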

[2] = tested on: MT4; test: Concentration required to affect a 50% reduction in the cytopathic effect of HIV for MT-4 cells; type: functional; details: Homo sapiens, read-out: ED50 (the source's name)
Procedure, shortened: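 HIV-infected MT4 cell cultures were used. ED50 is the dose that gives a 50% reduction in the HIV-induced cytopathic effect.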

[3] = molecular target: Human immunodeficiency virus type 1 reverse transcriptase (Human immunodeficiency virus 1, UniProt Q72547); test: Concentration required to inhibit HIV reverse transcriptase

| IC50 [3] | Compound | CC50 [1] | EC50 [2] |
| --- | --- | --- | --- |
| < 0.05 µM | Cc1cn([C@H]2C[C@H](F)[C@@H](CO)O2)c(=O)[nH]c1=O [ALOVUDINE] | 0.197 µM | 0.001 µM |
| 8.8 µM | Cc1cn([C@H]2CC(F)(F)[C@@H](CO)O2)c(=O)[nH]c1=O | 48.4 µM | 38.6 µM |
| < 0.05 µM | Cc1cn([C@H]2CC[C@@H](CO)O2)c(=O)[nH]c1=O | > 625 µM | 6 µM |

| Compound | IC50 [3] | CC50 [1] | EC50 [2] |
| --- | --- | --- | --- |
| Cc1cn([C@H]2C[C@H](N=[N+]=[N-])[C@@H](CO)O2)c(=O)[nH]c1=O [ZIDOVUDINE] | 0.04 µM | 20 µM | 0.004 µM |
